Data set [1] has as its target T1, Tyrosine-protein phosphatase non-receptor type 1 (Homo sapiens, UniProt P18031).
T1 sequence (P18031 whole entry): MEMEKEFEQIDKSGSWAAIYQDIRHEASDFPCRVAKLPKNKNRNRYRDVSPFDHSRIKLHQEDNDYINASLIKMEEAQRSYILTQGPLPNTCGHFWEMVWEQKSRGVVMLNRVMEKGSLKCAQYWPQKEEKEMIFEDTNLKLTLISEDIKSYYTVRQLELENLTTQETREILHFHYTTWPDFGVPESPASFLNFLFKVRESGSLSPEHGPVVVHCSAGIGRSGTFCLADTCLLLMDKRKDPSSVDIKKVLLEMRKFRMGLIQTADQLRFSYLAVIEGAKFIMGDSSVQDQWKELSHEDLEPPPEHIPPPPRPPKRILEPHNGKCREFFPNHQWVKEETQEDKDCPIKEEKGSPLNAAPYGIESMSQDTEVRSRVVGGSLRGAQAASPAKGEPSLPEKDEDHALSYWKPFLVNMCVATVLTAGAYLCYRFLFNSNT
The data set is described as follows: Mixed-competitive inhibition of human recombinant PTP1B using p-nitrophenylphosphate as substrate by Lineweaver-Burk plot analysis.

The target of data set [2] is T1, Tyrosine-protein phosphatase non-receptor type 1. The data set is described as follows: Inhibition of human recombinant PTP1B using p-nitrophenylphosphate as substrate. An outline of the steps:
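Human recombinant PTP1B in 50 mM citrate pH 6.0, 0.1 M NaCl, 1 mM EDTA, 1 mM DTT, ± sample, preincubated 10 min at 37 °C. Substrate 2 mM p-NPP, then 20 min at 20 °C, stopped with NaOH, A405. Blank without enzyme corrects for non-enzymatic hydrolysis. IC50 by regression, mean ± SD of three replicates.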

In data set [3] the test system is 3T3-L1 (Mus musculus). Briefly: Induction of 2-NBDG uptake in mouse 3T3-L1 adipocyte cells at 5 uM after 24 hrs measured after 30 mins of 2-NBDG by fluorescence assay.
Data set [4] can be described thus: Cytotoxicity against mouse NIH/3T3 cells at 50 uM after 48 hrs by MTT assay. To be noted: nih3t3, 48 h.
The target in data set [5] is T1, Tyrosine-protein phosphatase non-receptor type 1. The data set is described as follows: Uncompetitive inhibition of human recombinant PTP1B using p-nitrophenylphosphate as substrate by Lineweaver-Burk plot analysis.
Data set [6] shares this target. The data set is described as follows: Noncompetitive inhibition of human recombinant PTP1B using p-nitrophenylphosphate as substrate by Lineweaver-Burk plot analysis.

“And” between values parts separate entries of the source, which are not always exact repeats. Identical values can stand only once. The source made the active and inactive calls. The rule behind the calls is not given here.

Take `COc1ccc(C(=C2C=CC(=O)C=C2)c2c(-c3ccc(O)cc3)ccc(CO)c2C#Cc2ccc(O)cc2)cc1`: the Ki in data set [1] stood at 8.9 µM. Also, the IC50 in data set [2] worked out at 11.5 µM. For the same compound, the outcome in data set [3] was Active.

Consider `O=C1C=CC(=C(c2ccc(O)cc2)c2c(-c3ccc(O)cc3)ccc(CO)c2C#Cc2ccc(O)cc2)C=C1`, for which the Activity entry in data set [4] is recorded as “Non-toxic”. In addition, the Ki in data set [1] is 3 µM and 13.9 µM. In addition, the IC50 in data set [2] was 4.6 µM and 15.9 µM. The result in data set [3] was Active.

`O=C(O)c1nnc(-c2ccc(-c3ccccc3)cc2)o1`: the IC50 in data set [2] worked out at 0.7 µM.

In the case of `COCc1ccc(-c2ccc(O)cc2O)c(C(O)(c2ccc(O)cc2)c2ccc(O)cc2)c1C#Cc1ccc(O)cc1`, the Ki in data set [5] is 15.1 µM. In data set [4], the Activity entry is “Non-toxic”. Further, the IC50 in data set [2] was 19.4 µM. Moreover, the result in data set [3] was Active.

Turning to `OCc1ccc(-c2ccc(O)cc2O)c(C(O)(c2ccc(O)cc2)c2ccc(O)cc2)c1C#Cc1ccc(O)cc1`, the Activity result in data set [4] was “Non-toxic”. Further, the IC50 in data set [2] was found to be 21.6 µM. In data set [3], the outcome was Active. Further, in data set [6], the Ki is 10.3 µM.

Source of the values: ChEMBL document CHEMBL3392973, “Insulin-mimetic selaginellins from Selaginella tamariscina with protein tyrosine phosphatase 1B (PTP1B) inhibitory activity” (J Nat Prod, 2015).
